Only some compounds are listed: those with a hit (about 2.5% of all), similar ones and a draw of the others.
SENP7 inh = SENP7 protease inhibition; 330,000 compounds, 1.5% hits; inhibition, % at 5 µM; recombinant SENP7, Z-RLRGG-aminoluciferin luminescence, 40 min;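 active = inhibition above about 50% at the single test dose, limit read from the data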;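 also: plate controls were DMSO with enzyme for no effect and no enzyme buffer wells for full effect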
Target sequence (Q9BQF6 706-1050 limits assumed): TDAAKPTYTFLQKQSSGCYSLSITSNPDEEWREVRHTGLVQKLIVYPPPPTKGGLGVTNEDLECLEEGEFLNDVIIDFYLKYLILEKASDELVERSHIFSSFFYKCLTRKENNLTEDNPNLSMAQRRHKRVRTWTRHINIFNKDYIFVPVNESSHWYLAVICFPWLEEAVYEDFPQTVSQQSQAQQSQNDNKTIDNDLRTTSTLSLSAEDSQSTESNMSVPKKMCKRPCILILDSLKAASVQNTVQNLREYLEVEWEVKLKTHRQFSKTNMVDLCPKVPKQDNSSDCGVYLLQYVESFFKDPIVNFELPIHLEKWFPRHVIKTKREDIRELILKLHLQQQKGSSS
SENP6 inh = inhibitors of human SENP6 protease. AID 2599. inhibition, % at 10 µM. 330,000 compounds, 1.8% hits. Recombinant SENP6 catalytic domain, aminoluciferin luminescence. Q9GZR1;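 active = inhibition above about 50% at the single tested dose, limit read from the data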;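 also: plate controls were DMSO wells with enzyme for no effect and DMSO wells lacking enzyme for full effect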
SENP1 inh = SENP1 (human) catalytic domain inhibition | recombinant SENP1 catalytic domain, CyPet-SUMO1-YPet FRET cleavage | inhibition, % at 10 µM | 360,000 compounds, 0.21% hits | AID 624204;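 active = inhibition at least 30% at 10 µM, raw YFP signal under a set limit, fluorescence ratio 0.5 to 1.5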;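 also: 0% = enzyme with DMSO and 100% = no enzyme wells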
Target sequence (Q9P0U3 419-644 limits assumed): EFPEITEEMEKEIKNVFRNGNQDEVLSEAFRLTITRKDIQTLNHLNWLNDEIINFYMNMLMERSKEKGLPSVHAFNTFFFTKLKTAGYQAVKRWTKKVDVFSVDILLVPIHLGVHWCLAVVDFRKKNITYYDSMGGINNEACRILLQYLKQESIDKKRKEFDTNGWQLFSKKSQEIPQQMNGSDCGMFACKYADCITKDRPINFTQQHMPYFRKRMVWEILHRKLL
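Controls: no-enzyme wells low, DMSO-plus-enzyme wells high control. Test system: human recombinant His6-tagged SENP1 catalytic domain enzyme. Reagent: SFCypet-SUMO1-SFYpet FRET protein substrate, 25 nM final. Doses: one dose per compound, 10 µM, 0.5% DMSO. Detection: FRET, CFP and YFP emission. Timing: 50 min reaction at room temperature.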
SENP8 block-1 = blocks human SENP8 cleavage of Nedd8 substrate. recombinant SENP8, Nedd8 substrate fluorescence. 360,000 compounds, 0.64% hits. inhibition, % at 20 µM; in the data active = inhibition mostly above about 40%, no sharp cut-off; inactive = mostly below about 27%
SENP8 block-2 = blocks the human protease SENP8; AID 2540; purified SENP8, Z-RLRGG-aminoluciferin cleavage, luminescence; 330,000 compounds, 1.2% hits; Q96LD8; inhibition, % at 10 µM; in the data active = inhibition above about 50%
SENP8 conf = human SENP8 inhibition, confirmed; shares compounds with SENP7 inh; inhibition, % at 12.5 µM; 6,200 compounds, 40% hits; Recombinant SENP8, Z-RLRGG-aminoluciferin luminescence, 60 min;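 active = mean inhibition across replicates above about 50%, limit read from the data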
SENP6 conf = confirmation of human SENP6 protease inhibitors. shares compounds with SENP7 inh. recombinant SENP6, Z-RLRGG-aminoluciferin luminescence. inhibition, % at 12.5 µM. 6,200 compounds, 58% hits. AID 488915
SENP7 conf = confirmation of human SENP7 protease inhibitors; inhibition, % at 12.5 µM; shares compounds with SENP7 inh; recombinant SENP7, Z-RLRGG-aminoluciferin luminescence, 40 min; 6,200 compounds, 69% hits
Casp3 SENP sel = inhibits human caspase-3 in SENP selectivity test | shares compounds with SENP7 inh | purified caspase-3, Z-DEVD-aminoluciferin luminescence, 60 min | inhibition, % at 12.5 µM | 6,200 compounds, 60% hits | AID 488918;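 active = mean inhibition above about 50%, limit read from the data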;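 also: plate controls were enzyme with DMSO for no effect and wells without caspase-3 for full effect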
Target sequence (P42574 28-227 limits assumed): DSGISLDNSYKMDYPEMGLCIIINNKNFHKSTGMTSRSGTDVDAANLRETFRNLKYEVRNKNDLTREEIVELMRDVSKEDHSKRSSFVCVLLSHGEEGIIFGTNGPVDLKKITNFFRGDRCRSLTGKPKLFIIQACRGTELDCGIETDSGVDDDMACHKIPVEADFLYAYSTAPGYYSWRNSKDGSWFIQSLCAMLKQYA
Luc interf = counter-screen for SENP inhibitors: luminescence interference. AID 488919. 6,200 compounds, 39% hits. shares compounds with SENP7 inh. Pre-incubated SENP8/Z-RLRGG-aminoluciferin, luciferase luminescence interference. inhibition, % at 12.5 µM;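 active = mean inhibition above about 50% when retested at one dose, limit read from the data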;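 also: plate controls were DMSO wells with completed reaction for no effect and substrate without enzyme for full effect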
* hit, by the source's call; i = inactive; . = no result shown.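 The calls were made as follows, unless noted: active = mean inhibition above about 50% in the one-dose retest (limit read from the data); inactive = the rest.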

SMILES | SENP7 inh | SENP6 inh | SENP1 inh | SENP8 block-1 | SENP8 block-2 | SENP8 conf | SENP6 conf | SENP7 conf | Casp3 SENP sel | Luc interf
COc1ccc(/C=N/Nc2cc(N(C)C)nc(N(C)C)n2)cc1 | 72.0* | 80.1* | 0.0 | -6.0 | 16.8 | 38.2 | 82.5* | 80.8* | -2.2 | -4.7
Clc1ccc(-c2nc(-c3ccncc3)no2)c(Cl)c1 | 76.7* | 63.2* | 1.1 | 26.0 | 58.3* | 8.2 | 10.0 | 25.7 | 19.7 | 9.8
CSc1cccc(NC(=O)Nc2ccccc2)c1 | 30.0 | 47.0 | 0.6 | 25.3 | 23.9 | . | . | . | . | .
Cc1ccc(S(=O)(=O)NN/C(=N/S(=O)(=O)c2ccccc2)c2ccccc2)cc1 | -2.6 | -10.9 | 2.0 | 2.0 | -10.7 | . | . | . | . | .
CC(C)c1ccc(NC(=O)CCNC(=O)N2CC(=O)Nc3ccccc32)cc1 | 4.9 | -5.0 | 1.9 | 8.0 | -2.7 | . | . | . | . | .
COc1ccc(NC(=O)c2cc3ccccn3n2)cc1 | 69.1* | 70.6* | 0.1 | 14.8 | 58.1* | 76.9* | 74.8* | 93.8* | 87.8* | 79.4*
COC(=O)Cc1ccc(NC(=S)NC2CC2)cc1 | -4.9 | -12.8 | 0.5 | 18.4 | 1.5 | . | . | . | . | .
Cc1ccoc1C(=O)Nc1ccc2ccccc2c1 | 99.5* | 97.4* | -1.0 | -1.8 | 96.3* | 95.8* | 98.2* | 102.3* | 95.6* | 91.5*
O=C(c1cc2c(c(-c3cccc(-c4ccncc4)c3)n1)[C@H](CCO)N(C(=O)c1ccc3c(c1)OCO3)C2)N1CCOCC1 | . | . | 1.2 | 17.8 | . | . | . | . | . | .
O=c1c2ccccc2cnn1-c1ccc(Br)cc1 | 66.4* | 58.3* | 2.5 | -54.7 | 35.1 | 36.9 | 42.9 | 67.3* | 67.3* | 44.4
Cc1nc2cc(NS(=O)(=O)c3ccccc3F)ccc2s1 | -0.2 | -7.9 | 2.7 | 9.8 | -1.8 | . | . | . | . | .
COC(=O)c1ccc(COc2ccc3c4c(c(=O)oc3c2)CCC4)o1 | 57.7* | 77.5* | -8.6 | -126.4 | 70.3* | 13.6 | 17.2 | 3.1 | 1.4 | -5.4
CCOCCn1cnc2sc(C(=O)Nc3nc(C)c(C(=O)OCC)s3)c(C)c2c1=O | 82.9* | 52.8* | . | . | 79.3* | 9.6 | 5.1 | 9.5 | 3.4 | 3.7
O=C(CSc1nnc(-c2ccncc2)n1Cc1ccco1)Nc1ccccc1Cl | 3.3 | 11.4 | -0.1 | 17.6 | -5.1 | . | . | . | . | .
Cc1cccc(OC(C)C(=O)Nc2ccc3c(c2)OCCO3)c1 (centres undefined) | . | . | -4.3 | -6.9 | . | . | . | . | . | .
Cc1ccc(-n2c(C)cc(C(=O)CSc3nnnn3C)c2C)cc1 | 69.4* | 29.3 | 0.5 | 7.1 | 59.6* | 79.5* | 78.5* | 94.8* | 78.8* | 76.0*
COC(=O)C1=C(C)N(c2ccc(Cl)c(Cl)c2)C(=O)C1 | -0.8 | 4.5 | -68.5 | -6.2 | 0.6 | . | . | . | . | .
CN1CCN(c2ccc(-c3cccc(NC(=O)COc4ccc(Cl)cc4Cl)c3)nn2)CC1 | 66.7* | 31.3 | -7.3 | 1.0 | 19.4 | 17.5 | 20.2 | 21.1 | 18.4 | 17.2
Cc1ccc(NC(=O)CN2C(=O)S/C(=C/c3ccc(O)c([N+](=O)[O-])c3)C2=O)cc1C | 2.3 | -27.4 | 2.3 | 33.8 | 31.4 | . | . | . | . | .
Clc1ccc2nc(-c3ccccc3)cn2c1 | 97.0* | 95.5* | -0.2 | -147.2 | 92.4* | 4.0 | 85.8* | 99.0* | 91.4* | 33.3
COc1ccc(CN(C)S(=O)(=O)c2nnc(NC(=O)c3cccc(C)c3)s2)cc1OC | 0.9 | 6.8 | -3.7 | -179.4 | 8.8 | . | . | . | . | .
CCOC(=O)c1sc(Nc2ccc(Br)cc2)nc1C | -2.6 | -28.6 | -0.1 | -392.3 | -5.2 | . | . | . | . | .
Cc1ccc(C(=O)c2coc3ccc(OCC(=O)O)cc23)cc1 | 28.7 | 66.0* | 0.0 | 19.0 | 33.2 | 47.1 | 43.1 | 77.0* | 78.5* | 65.7*
CCC(=O)Nc1cccc(C(=O)OCC(=O)c2ccccc2Cl)c1 | -2.4 | 13.0 | 0.8 | 4.9 | -13.3 | . | . | . | . | .
COc1ccc(-c2cc(O)cc(O)c2)cc1 | 59.6* | 70.4* | 0.4 | 10.5 | 35.7 | 42.0 | 36.0 | 60.4* | 32.7 | 49.5
SMILES | SENP7 inh | SENP6 inh | SENP1 inh | SENP8 block-1 | SENP8 block-2 | SENP8 conf | SENP6 conf | SENP7 conf | Casp3 SENP sel | Luc interf
Cc1cc(NS(=O)(=O)c2ccc(NC(=O)Nc3cccc(Cl)c3)cc2)no1 | 69.0* | 83.6* | 0.2 | 18.7 | 72.3* | 9.9 | 81.3* | 93.0* | 67.0* | 58.9*
CNC(C)C#Cc1ccc2oc3cccc(OC)c3c(=O)c2c1 (centres undefined) | 0.4 | 11.7 | -0.3 | i | -6.4 | . | . | . | . | .
CCN(Cc1ccc2c(c1)OCO2)C(=O)/C=C/c1cccc(Br)c1 | -4.1 | -5.6 | 0.3 | 1.5 | -12.7 | . | . | . | . | .
COc1ccc(C(=O)Nc2ccc(S(=O)(=O)N3CCOCC3)cc2)cc1OC | -12.6 | 1.6 | -0.2 | 16.4 | -6.6 | . | . | . | . | .
CCCOc1ccc(C(=O)Nc2ccc3c(c2)OCCO3)cc1 | 76.3* | 63.7* | -0.4 | 9.1 | 72.9* | 21.2 | 48.3 | 93.4* | 74.5* | 7.5
CC(C)(C)c1ccc(OCCNC(=O)c2ncn[nH]2)cc1 | -1.1 | 2.1 | 0.5 | -2.0 | 3.8 | . | . | . | . | .
O=C(/C=C/c1ccccc1Cl)Nc1cccnc1 | 92.6* | 92.7* | 1.3 | 13.5 | 85.6* | 12.6 | 91.7* | 100.1* | 88.8* | 89.9*
Cc1ccc(/C(N)=N/OC(=O)c2ccc(F)cc2)cc1 | 60.8* | 40.4 | 2.5 | 6.8 | 17.6 | 0.3 | 25.3 | 69.1* | 62.2* | 25.2
Cc1nc2cc(-c3ccc(Br)cc3)[nH]n2c(=O)c1Cl | 26.5 | 81.6* | -2.4 | -3.4 | 74.5* | -0.1 | 2.1 | 3.4 | 11.1 | 10.1
COCCc1nc2ccc(C(=O)N(C)Cc3cccc(-n4nc(C)cc4C)c3)cc2o1 | -2.1 | 10.0 | 0.3 | 10.0 | 3.1 | . | . | . | . | .
Cc1cc(O)c(C(C)C)cc1N=Cc1ccc(N(C)C)cc1 | . | . | 2.1 | 38.3 | . | . | . | . | . | .
N#Cc1ccccc1COC(=O)c1ccc2c(c1)OCCO2 | 28.0 | 61.4* | 3.0 | 5.3 | 31.3 | 59.2* | 52.0* | 78.0* | 42.7 | 37.4
CCc1ccc(-c2ccc(C(=O)O)cc2)nc1 | 65.3* | 20.0 | 1.3 | 22.0 | 49.2 | 76.1* | 74.0* | 93.7* | 90.7* | 75.2*
CC(C)CNS(=O)(=O)c1ccc(CCC(=O)NCCc2ccccc2)cc1 | 4.2 | -6.2 | 0.5 | 8.5 | 1.5 | . | . | . | . | .
O=C(/C=C/Nc1cccc(C(F)(F)F)c1)c1ccco1 | -7.1 | 26.3 | -64.5 | -363.8 | 4.6 | . | . | . | . | .
